# Columns and labels:
# Beta-lactamase = Beta-lactamase (Pseudomonas aeruginosa (strain ATCC 15692 / PAO1 / 1C / PRS 101 / LMG12228), UniProt P24735); assay: Inhibition of Pseudomonas aeruginosa CL5701 AmpC by spectrophotometric assay
# Method in brief: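 AmpC from Pseudomonas aeruginosa, in 100 mM KH₂PO₄ buffer pH 7 with 0.005% BSA. Inhibitor serially diluted from DMSO and preincubated with enzyme 40 min at room temperature. Nitrocefin then added for a further 40 min. Quenched with 2.5 N acetic acid, absorbance read at 492 nm. IC₅₀ taken from semi-log plots of inhibition versus inhibitor concentration.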
# [1] = target: Beta-lactamase (Pseudomonas aeruginosa (strain ATCC 15692 / PAO1 / 1C / PRS 101 / LMG12228)) (UniProt P24735); assay: Inhibition of AmpC in Pseudomonas aeruginosa CL5701 assessed as concentration required to reduce the imipenen MIC from 32 ug/ml to 4 ug/ml by in vitro synergy assay
# Sequence of Beta-lactamase (Pseudomonas aeruginosa (strain ATCC 15692 / PAO1 / 1C / PRS 101 / LMG12228)) (P24735 27-397 limits assumed): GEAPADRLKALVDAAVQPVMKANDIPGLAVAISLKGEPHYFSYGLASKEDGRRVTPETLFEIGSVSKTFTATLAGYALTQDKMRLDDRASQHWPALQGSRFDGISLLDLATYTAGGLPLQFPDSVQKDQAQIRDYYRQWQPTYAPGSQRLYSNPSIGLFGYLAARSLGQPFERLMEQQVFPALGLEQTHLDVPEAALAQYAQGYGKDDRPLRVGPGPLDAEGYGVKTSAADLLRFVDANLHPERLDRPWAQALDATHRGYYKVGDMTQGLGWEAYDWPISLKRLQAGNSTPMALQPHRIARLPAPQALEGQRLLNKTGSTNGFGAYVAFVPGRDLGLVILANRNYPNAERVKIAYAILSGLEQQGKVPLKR
# Sequence of Beta-lactamase (P24735 whole entry): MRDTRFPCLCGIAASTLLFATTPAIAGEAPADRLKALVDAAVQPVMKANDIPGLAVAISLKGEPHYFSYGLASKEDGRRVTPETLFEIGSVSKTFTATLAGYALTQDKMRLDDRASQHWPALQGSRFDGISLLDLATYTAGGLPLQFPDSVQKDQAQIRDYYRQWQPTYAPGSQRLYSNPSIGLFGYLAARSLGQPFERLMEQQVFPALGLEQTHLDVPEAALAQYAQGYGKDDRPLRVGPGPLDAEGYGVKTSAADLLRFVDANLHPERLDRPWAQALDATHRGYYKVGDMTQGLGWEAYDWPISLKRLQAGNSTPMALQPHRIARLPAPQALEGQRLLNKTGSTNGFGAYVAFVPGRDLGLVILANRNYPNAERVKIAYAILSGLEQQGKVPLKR
Structure (SMILES),IC50 (Beta-lactamase) [nM],Activity [1] [µM]
NC(=O)N1CC[C@@H]2[C@H]1C(=O)N2S(=O)(=O)O,16000,> 100
CN(C)CCCNC(=O)N1CC[C@@H]2[C@H]1C(=O)N2S(=O)(=O)O,2100,25
CC(C)NC(=O)N1CC[C@@H]2[C@H]1C(=O)N2S(=O)(=O)O,1800,> 100
C[N+]1(C)CCC[C@H](NC(=O)N2CC[C@@H]3[C@H]2C(=O)N3S(=O)(=O)[O-])CC1,1500,50
CNCCCNC(=O)N1CC[C@@H]2[C@H]1C(=O)N2S(=O)(=O)O,5300,50
CNCCCCNC(=O)N1CC[C@@H]2[C@H]1C(=O)N2S(=O)(=O)O,3500,25
O=C1[C@H]2NCC[C@H]2N1S(=O)(=O)O,> 250000,> 100
CN(C)CCCCCNC(=O)N1CC[C@@H]2[C@H]1C(=O)N2S(=O)(=O)O,1900,100
CN(C)CCCCNC(=O)N1CC[C@@H]2[C@H]1C(=O)N2S(=O)(=O)O,1600,25

# More lines, now with the values ahead:
IC50 (Beta-lactamase) [nM],Activity [1] [µM],Structure (SMILES)
2600,25,CN1CCC[C@H](NC(=O)N2CC[C@@H]3[C@H]2C(=O)N3S(=O)(=O)O)CC1
600,25,NCCN1CCC[C@H](NC(=O)N2CC[C@@H]3[C@H]2C(=O)N3S(=O)(=O)O)CC1
900,25,O=C(N[C@H]1CCCN(CCO)CC1)N1CC[C@@H]2[C@H]1C(=O)N2S(=O)(=O)O
900,100,CN(C)CCN1CCC[C@H](NC(=O)N2CC[C@@H]3[C@H]2C(=O)N3S(=O)(=O)O)CC1
1100,50,O=C(N[C@H]1CCCN(CCCO)CC1)N1CC[C@@H]2[C@H]1C(=O)N2S(=O)(=O)O

# Reference: ChEMBL document CHEMBL1799948, “Side chain SAR of bicyclic β-lactamase inhibitors (BLIs). 2. N-Alkylated and open chain analogs of MK-8712” (Bioorg Med Chem Lett, 2011)
